From ChEMBL document CHEMBL1155031, “Structure-activity relationships of 7-deaza-6-benzylthioinosine analogues as ligands of Toxoplasma gondii adenosine kinase” (J Med Chem, 2008)

System: Toxoplasma gondii
Experiment: Antitoxoplasma activity against wild type Toxoplasma gondii RH assessed as survival at 50 uM after 18 hrs by [5,6-[…]]uracil incorporation assay
Type: functional
Conditions: not given
Summary of the method: (§1)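 Human foreskin fibroblast monolayers (≤20 passages, RPMI 1640) seeded ~5×10⁵ cells/well, attached 24 h at 37 °C, 5% CO2. Infected with isolated tachyzoites at 1 parasite/cell in 3% FBS for 1 h, then washed. Compounds were dissolved in 50% ethanol and added at final 0, 5, 10, 25 or 50 µM with 10% FBS. Survival was read as radiolabeled uracil incorporation into TCA-precipitated nucleic acid versus untreated controls, at least in triplicate.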

Compound | survival at 50 µM [%]
N#Cc1ccc(CSc2ncnc3c2ccn3[C@@H]2O[C@H](CO)[C@@H](O)[C@H]2O)cc1 | 0
COc1ccc(CSc2ncnc3c2ccn3[C@@H]2O[C@H](CO)[C@@H](O)[C@H]2O)cc1 | 0
CCc1nc(N)nc(N)c1-c1ccc(Cl)cc1 [PYRIMETHAMINE] | 5.8
Nc1ccc(S(=O)(=O)Nc2ncccn2)cc1 [SULFADIAZINE] | 46.4

System: not listed separately
Experiment: Toxicity against human foreskin fibroblasts at 25 uM after 48 hrs by MTT method
Type: cell-based, Fibroblast
Conditions: read-out: Survival
Summary of the method: (§2)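 Uninfected human foreskin fibroblasts (≤20 passages, RPMI 1640) seeded ~10⁵ cells/well and attached ≥24 h at 37 °C, 5% CO2. Compound in medium added to final concentrations, then 48 h incubation. MTT was added for 4 h, formazan dissolved in DMSO and absorbance read at 540 nm. At least two independent experiments, each in triplicate.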

Compound | viability at 48 h, 25 µM [%]
N#Cc1ccc(CSc2ncnc3c2ccn3[C@@H]2O[C@H](CO)[C@@H](O)[C@H]2O)cc1 | 94.3
COc1ccc(CSc2ncnc3c2ccn3[C@@H]2O[C@H](CO)[C@@H](O)[C@H]2O)cc1 | 100
CCc1nc(N)nc(N)c1-c1ccc(Cl)cc1 [PYRIMETHAMINE] | 108
Nc1ccc(S(=O)(=O)Nc2ncccn2)cc1 [SULFADIAZINE] | 99.8

System: Toxoplasma gondii
Experiment: Antitoxoplasma activity against wild type Toxoplasma gondii RH assessed as survival after 18 hrs by [5,6-[…]]uracil incorporation assay
Type: functional, organism-based
Conditions: not given

Compound | IC50 [µM]
N#Cc1ccc(CSc2ncnc3c2ccn3[C@@H]2O[C@H](CO)[C@@H](O)[C@H]2O)cc1 | 5.3
COc1ccc(CSc2ncnc3c2ccn3[C@@H]2O[C@H](CO)[C@@H](O)[C@H]2O)cc1 | 4.6
CCc1nc(N)nc(N)c1-c1ccc(Cl)cc1 [PYRIMETHAMINE] | 5.9
Nc1ccc(S(=O)(=O)Nc2ncccn2)cc1 [SULFADIAZINE] | 41.2

System: Toxoplasma gondii
Experiment: Antitoxoplasma activity against adenosine kinase deficient Toxoplasma gondii TgAK-3 assessed as survival at 50 uM after 18 hrs by [5,6-[…]]uracil incorporation assay
Type: functional
Conditions: not given
Summary of the method: as §1

Compound | survival at 50 µM [%]
N#Cc1ccc(CSc2ncnc3c2ccn3[C@@H]2O[C@H](CO)[C@@H](O)[C@H]2O)cc1 | 100
COc1ccc(CSc2ncnc3c2ccn3[C@@H]2O[C@H](CO)[C@@H](O)[C@H]2O)cc1 | 100

System: Toxoplasma gondii
Experiment: Antitoxoplasma activity against adenosine kinase deficient Toxoplasma gondii TgAK-3 assessed as survival at 5 uM after 18 hrs by [5,6-[…]]uracil incorporation assay
Type: functional
Conditions: not given
Summary of the method: as §1

Compound | survival at 5 µM [%]
N#Cc1ccc(CSc2ncnc3c2ccn3[C@@H]2O[C@H](CO)[C@@H](O)[C@H]2O)cc1 | 98.4
COc1ccc(CSc2ncnc3c2ccn3[C@@H]2O[C@H](CO)[C@@H](O)[C@H]2O)cc1 | 100

System: not listed separately
Experiment: Toxicity against human foreskin fibroblasts at 10 uM after 48 hrs by MTT method
Type: cell-based, Fibroblast
Conditions: read-out: Survival
Summary of the method: as §2

Compound | viability at 48 h, 10 µM [%]
N#Cc1ccc(CSc2ncnc3c2ccn3[C@@H]2O[C@H](CO)[C@@H](O)[C@H]2O)cc1 | 100
COc1ccc(CSc2ncnc3c2ccn3[C@@H]2O[C@H](CO)[C@@H](O)[C@H]2O)cc1 | 100
CCc1nc(N)nc(N)c1-c1ccc(Cl)cc1 [PYRIMETHAMINE] | 100
Nc1ccc(S(=O)(=O)Nc2ncccn2)cc1 [SULFADIAZINE] | 99.8

System: Toxoplasma gondii
Experiment: Antitoxoplasma activity against wild type Toxoplasma gondii RH assessed as survival at 5 uM after 18 hrs by [5,6-[…]]uracil incorporation assay
Type: functional
Conditions: not given
Summary of the method: as §1

Compound | survival at 5 µM [%]
N#Cc1ccc(CSc2ncnc3c2ccn3[C@@H]2O[C@H](CO)[C@@H](O)[C@H]2O)cc1 | 52.5
COc1ccc(CSc2ncnc3c2ccn3[C@@H]2O[C@H](CO)[C@@H](O)[C@H]2O)cc1 | 49.8
CCc1nc(N)nc(N)c1-c1ccc(Cl)cc1 [PYRIMETHAMINE] | 55.6
Nc1ccc(S(=O)(=O)Nc2ncccn2)cc1 [SULFADIAZINE] | 74.6

System: Toxoplasma gondii
Experiment: Antitoxoplasma activity against wild type Toxoplasma gondii RH assessed as survival at 10 uM after 18 hrs by [5,6-[…]]uracil incorporation assay
Type: functional
Conditions: not given
Summary of the method: as §1

Compound | survival at 10 µM [%]
N#Cc1ccc(CSc2ncnc3c2ccn3[C@@H]2O[C@H](CO)[C@@H](O)[C@H]2O)cc1 | 4
COc1ccc(CSc2ncnc3c2ccn3[C@@H]2O[C@H](CO)[C@@H](O)[C@H]2O)cc1 | 5
CCc1nc(N)nc(N)c1-c1ccc(Cl)cc1 [PYRIMETHAMINE] | 36.5
Nc1ccc(S(=O)(=O)Nc2ncccn2)cc1 [SULFADIAZINE] | 64.8

System: not listed separately
Experiment: Toxicity against human foreskin fibroblasts at 50 uM after 48 hrs by MTT method
Type: cell-based, Fibroblast
Conditions: read-out: Survival
Summary of the method: as §2

Compound | viability at 48 h, 50 µM [%]
N#Cc1ccc(CSc2ncnc3c2ccn3[C@@H]2O[C@H](CO)[C@@H](O)[C@H]2O)cc1 | 82.1
COc1ccc(CSc2ncnc3c2ccn3[C@@H]2O[C@H](CO)[C@@H](O)[C@H]2O)cc1 | 90.6
CCc1nc(N)nc(N)c1-c1ccc(Cl)cc1 [PYRIMETHAMINE] | 108
Nc1ccc(S(=O)(=O)Nc2ncccn2)cc1 [SULFADIAZINE] | 102

Target: T1, Adenosine kinase (Toxoplasma gondii, UniProt Q9TVW2)
T1 sequence (Q9TVW2 whole entry): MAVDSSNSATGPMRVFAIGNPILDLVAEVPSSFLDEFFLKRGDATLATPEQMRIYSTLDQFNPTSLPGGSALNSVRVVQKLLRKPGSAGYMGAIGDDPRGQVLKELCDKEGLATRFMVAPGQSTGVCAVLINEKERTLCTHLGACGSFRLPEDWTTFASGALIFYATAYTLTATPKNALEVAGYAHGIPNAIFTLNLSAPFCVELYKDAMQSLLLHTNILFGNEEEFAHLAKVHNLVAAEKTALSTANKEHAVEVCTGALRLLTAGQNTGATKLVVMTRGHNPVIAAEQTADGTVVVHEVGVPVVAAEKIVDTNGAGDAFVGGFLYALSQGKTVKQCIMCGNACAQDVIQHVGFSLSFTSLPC
Experiment: Binding affinity to purified Toxoplasma gondii adenosine kinase
Conditions: not given
Summary of the method: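 Radiometric assay at 37 °C in 50 mM Tris-Cl pH 7.4 with 2.5 mM ATP, 5 mM MgCl₂, creatine phosphate/creatine kinase regeneration and 5 µM [8-¹⁴C]adenosine, plus varied inhibitor. Reaction stopped by boiling, then adenosine and AMP separated by TLC and quantified. Apparent Ki from Dixon plots (1/V vs [I]), taken as equal to apparent Km for alternative substrates. Mean ± SD, ≥2 experiments in triplicate.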

Compound | Ki [µM]
OC[C@H]1O[C@@H](n2ccc3c(SCc4ccccc4)ncnc32)[C@H](O)[C@@H]1O | 28
OC[C@H]1O[C@@H](n2ccc3c(SCc4ccc(F)cc4)ncnc32)[C@H](O)[C@@H]1O | 37
N#Cc1ccc(CSc2ncnc3c2ccn3[C@@H]2O[C@H](CO)[C@@H](O)[C@H]2O)cc1 | 5.2
Cc1ccc(CSc2ncnc3c2ccn3[C@@H]2O[C@H](CO)[C@@H](O)[C@H]2O)cc1 | 19
COc1ccc(CSc2ncnc3c2ccn3[C@@H]2O[C@H](CO)[C@@H](O)[C@H]2O)cc1 | 5.8
OC[C@H]1O[C@@H](n2ccc3c(SCc4ccc(Cl)c(Cl)c4)ncnc32)[C@H](O)[C@@H]1O | 29
OC[C@H]1O[C@@H](n2ccc3c(SCc4ccc(F)cc4F)ncnc32)[C@H](O)[C@@H]1O | 16
Cc1ccccc1CSc1ncnc2c1ccn2[C@@H]1O[C@H](CO)[C@@H](O)[C@H]1O | 228
O=[N+]([O-])c1cccc(CSc2ncnc3c2ccn3[C@@H]2O[C@H](CO)[C@@H](O)[C@H]2O)c1 | 45
OC[C@H]1O[C@@H](n2ccc3c(SCc4c(F)cccc4Cl)ncnc32)[C@H](O)[C@@H]1O | 7.2
OC[C@H]1O[C@@H](n2ccc3c(SCc4cccc(C(F)(F)F)c4)ncnc32)[C@H](O)[C@@H]1O | 22
OC[C@H]1O[C@@H](n2cc(I)c3c(SCc4ccccc4)ncnc32)[C@H](O)[C@@H]1O | 82.6
OC[C@H]1O[C@@H](n2ccc3c(SCc4ccc(Cl)cc4)ncnc32)[C@H](O)[C@@H]1O | 11
O=[N+]([O-])c1ccc(CSc2ncnc3c2ccn3[C@@H]2O[C@H](CO)[C@@H](O)[C@H]2O)cc1 | 35
OC[C@H]1O[C@@H](n2ccc3c(SCc4ccc(Br)cc4)ncnc32)[C@H](O)[C@@H]1O | 253
CC(C)(C)c1ccc(CSc2ncnc3c2ccn3[C@@H]2O[C@H](CO)[C@@H](O)[C@H]2O)cc1 | 24
OC[C@H]1O[C@@H](n2ccc3c(SCc4ccc(OC(F)(F)F)cc4)ncnc32)[C@H](O)[C@@H]1O | 35
OC[C@H]1O[C@@H](n2ccc3c(SCc4ccc(Cl)cc4Cl)ncnc32)[C@H](O)[C@@H]1O | 26
OC[C@H]1O[C@@H](n2ccc3c(SCc4ccccc4F)ncnc32)[C@H](O)[C@@H]1O | 59
OC[C@H]1O[C@@H](n2ccc3c(SCc4ccccc4Cl)ncnc32)[C@H](O)[C@@H]1O | 36
COC(=O)c1ccc(CSc2ncnc3c2ccn3[C@@H]2O[C@H](CO)[C@@H](O)[C@H]2O)cc1 | 7
C=Cc1ccc(CSc2ncnc3c2ccn3[C@@H]2O[C@H](CO)[C@@H](O)[C@H]2O)cc1 | 180
Cc1cccc(CSc2ncnc3c2ccn3[C@@H]2O[C@H](CO)[C@@H](O)[C@H]2O)c1 | 8.5
OC[C@H]1O[C@@H](n2ccc3c(SCc4ccccc4Br)ncnc32)[C@H](O)[C@@H]1O | 106
OC[C@H]1O[C@@H](n2cnc3c(SCc4ccccc4)ncnc32)[C@H](O)[C@@H]1O [6-BENZYLTHIOINOSINE] | 37.7
Nc1ncnc2c1ncn2[C@@H]1O[C@H](CO)[C@@H](O)[C@H]1O [ADENOSINE] | 8.9

System: Toxoplasma gondii
Experiment: Antitoxoplasma activity against wild type Toxoplasma gondii RH assessed as survival at 25 uM after 18 hrs by [5,6-[…]]uracil incorporation assay
Type: functional
Conditions: not given
Summary of the method: as §1

Compound | survival at 25 µM [%]
N#Cc1ccc(CSc2ncnc3c2ccn3[C@@H]2O[C@H](CO)[C@@H](O)[C@H]2O)cc1 | 0
COc1ccc(CSc2ncnc3c2ccn3[C@@H]2O[C@H](CO)[C@@H](O)[C@H]2O)cc1 | 0
CCc1nc(N)nc(N)c1-c1ccc(Cl)cc1 [PYRIMETHAMINE] | 13.8
Nc1ccc(S(=O)(=O)Nc2ncccn2)cc1 [SULFADIAZINE] | 59.8

System: not listed separately
Experiment: Toxicity against human foreskin fibroblasts at 5 uM after 48 hrs by MTT method
Type: cell-based, Fibroblast
Conditions: read-out: Survival
Summary of the method: as §2

Compound | viability at 48 h, 5 µM [%]
N#Cc1ccc(CSc2ncnc3c2ccn3[C@@H]2O[C@H](CO)[C@@H](O)[C@H]2O)cc1 | 100
COc1ccc(CSc2ncnc3c2ccn3[C@@H]2O[C@H](CO)[C@@H](O)[C@H]2O)cc1 | 100
CCc1nc(N)nc(N)c1-c1ccc(Cl)cc1 [PYRIMETHAMINE] | 101
Nc1ccc(S(=O)(=O)Nc2ncccn2)cc1 [SULFADIAZINE] | 98.2

System: Toxoplasma gondii
Experiment: Antitoxoplasma activity against adenosine kinase deficient Toxoplasma gondii TgAK-3 assessed as survival at 25 uM after 18 hrs by [5,6-[…]]uracil incorporation assay
Type: functional
Conditions: not given
Summary of the method: as §1

Compound | survival at 25 µM [%]
N#Cc1ccc(CSc2ncnc3c2ccn3[C@@H]2O[C@H](CO)[C@@H](O)[C@H]2O)cc1 | 100
COc1ccc(CSc2ncnc3c2ccn3[C@@H]2O[C@H](CO)[C@@H](O)[C@H]2O)cc1 | 100

System: Toxoplasma gondii
Experiment: Antitoxoplasma activity against adenosine kinase deficient Toxoplasma gondii TgAK-3 assessed as survival at 10 uM after 18 hrs by [5,6-[…]]uracil incorporation assay
Type: functional
Conditions: not given
Summary of the method: as §1

Compound | survival at 10 µM [%]
N#Cc1ccc(CSc2ncnc3c2ccn3[C@@H]2O[C@H](CO)[C@@H](O)[C@H]2O)cc1 | 100
COc1ccc(CSc2ncnc3c2ccn3[C@@H]2O[C@H](CO)[C@@H](O)[C@H]2O)cc1 | 100
